Assay results pooled from the literature.
Each line is one published result; the experiments were not run side by side.
Target: 5-hydroxytryptamine receptor 2A (HTR2A, Homo sapiens, UniProt P28223)
Concentration: 10 µM

The inhibition of `Clc1ccc2c(C3CCN(CCc4c[nH]c5ccccc45)CC3)c[nH]c2c1` is reported as 99% (ligand displacement, radioligand).
The remaining signal of `Nc1ncc(-c2nc(N3CCOCC3)nc(N3CCOCC3)n2)c(C(F)F)n1` is reported as 98.1% (cell-free assay, radioligand).
The inhibition of `COCCN(CCOC)C(=O)[C@@]12C[C@@H]1[C@@H](n1cnc3c(NC(C4CC4)C4CC4)nc(Cl)nc31)[C@H](O)[C@@H]2O` is reported as 0% (ligand displacement, radioligand).
`Nc1c(C(=O)NCc2ccc(C(=O)NCCCC3CCCCC3)cc2)cnn1-c1ccccc1` gave an inhibition of 23.7% (ligand displacement).
The inhibition of `CSC[C@@]12C[C@@H]1[C@@H](n1cnc3c(NC(C4CC4)C4CC4)nc(I)nc31)[C@H](O)[C@@H]2O` is reported as 24% (ligand displacement, radioligand).
The inhibition of `CCN(CC)CCCC[C@H](NC(=O)[C@H](CC(C)C)NC(=O)[C@H](C)NC(=O)[C@H](Cc1ccccc1)NC(=O)c1ccc(C(C)(C)C)cc1)C(=O)N[C@@H](CO)C(=O)OC` is reported as 39% (ligand displacement, radioligand).
The inhibition of `CCc1ccccc1C(=O)Nc1n[nH]c2c(C)c(F)c(C3C(C#N)=C(C)N(C)C(C)=C3C#N)cc12` is reported as 14.8% (ligand displacement).
The inhibition of `COCCN(CCOC)C(=O)[C@@]12C[C@@H]1[C@@H](n1cnc3c(N)nc(Cl)nc31)[C@H](O)[C@@H]2O` is reported as 3% (ligand displacement, radioligand).
`COc1cc2c3c(c1OC)-c1cc4c(cc1CC3N(C)CC2)OCO4` (racemic) has an inhibition of 89.3% (ligand displacement, radioligand).
With `COCc1c(-c2cc3cc(C)cc(OC)c3s2)c2c(N)ncnn2c1CN1CCNC(=O)C1` the inhibition was 23% (ligand displacement, radioligand).
